The test system of assay [1] is Mus musculus. Description: Antiinflammatory activity in mouse assessed as inhibition of carrageenan-induced increase in paw volume at 200 mg/kg administered 1 hr prior to carrageenan challenge measured after 3 hrs relative to control. In kind it is functional. Put shortly: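 Mice were fasted 2 h and placed in groups of five. Controls received saline i.p. Phenylbutazone was given at 100 mg/kg i.p., curcumin at 200 mg/kg i.p., and derivatives at 200 mg/kg. After 1 h, 0.1 mL of 1% carrageenan in saline was injected subplantar into the right hind paw. Paw volume was followed by plethysmometer for 3 h, and % inhibition was calculated as (Vc − Vt)/Vc × 100.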
In general terms: In the carrageenan paw model, swelling and tenderness develop within hours.

For assay [2], the system named is HCT-116. Briefly: Cytotoxicity against human HCT116 cells after 24 hrs by MTT assay. Format: functional, cell-based. Put shortly:
(§1)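 The MTT assay seeded 5 × 10⁴ cells per well and grew them 24 h in RPMI 1640 with compound at 2.5–200 µM. Medium without cells was the blank and adriamycin the positive control. MTT was added for 4 h at 37 °C, formazan was solubilised, and absorbance was read at 570 nm. IC50 is the concentration that cuts viability 50% against untreated cells.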
(Tetrazolium dyes change colour on reduction, which living cells bring about.)

For assay [3], the system named is QG-56. Description: Cytotoxicity against human QG56 cells after 24 hrs by MTT assay. In kind it is functional, cell-based. A digest of the protocol:
as §1

The subject of assay [4] is HeLa. Briefly: Cytotoxicity against human HeLa cells after 24 hrs by MTT assay. Format: functional, cell-based. Put shortly: as §1
Assay [5] relates to HepG2. Description: Cytotoxicity against human HepG2 cells after 24 hrs by MTT assay. Format: functional, cell-based. Put shortly:
as §1

For assay [6], the system named is Trichoderma viride. Description: Antifungal activity against Trichoderma viride MTCC 1107 after 48 hrs. In kind it is functional. Conditions: MTCC 1107, 48 h.
The test system of assay [7] is Trichoderma viride. Briefly: Antifungal activity against Trichoderma viride MTCC 1107 assessed as zone of inhibition at 20 uM after 48 hrs by disc diffusion method. In kind it is functional. A digest of the protocol: (§2)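 Spores from 4-day potato dextrose agar cultures, suspended in sterile water at 1.5 × 10⁵ CFU/mL. 0.2 mL was spread on potato dextrose agar. 5 mm filter-paper discs soaked with test compound were laid on the lawn. Incubation was 48 h at 28 °C, then the inhibition zone was measured in mm. Fluconazole was the positive control and acetone the negative control.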

Assay [8] concerns Trichoderma viride. Description: Antifungal activity against Trichoderma viride MTCC 1107 assessed as zone of inhibition at 40 uM after 48 hrs by disc diffusion method. Format: functional. Put shortly: as §2
(In general: A growth-free zone around the sample is the usual read-out of agar diffusion tests.)

Assay [9] has as its system Trichoderma viride. Description: Antifungal activity against Trichoderma viride MTCC 1107 assessed as zone of inhibition at 80 uM after 48 hrs by disc diffusion method. In kind it is functional. Conditions: MTCC 1107, 48 h, read-out: IZ. A digest of the protocol:
as §2

Assay [10] relates to Curvularia lunata. Description: Antifungal activity against Curvularia lunata MTCC 581 after 48 hrs. Format: functional. Conditions: MTCC 581, 48 h.
Assay [11] concerns Curvularia lunata. Description: Antifungal activity against Curvularia lunata MTCC 581 assessed as zone of inhibition at 20 uM after 48 hrs by disc diffusion method. Format: functional. A digest of the protocol: as §2
The test system of assay [12] is Curvularia lunata. Description: Antifungal activity against Curvularia lunata MTCC 581 assessed as zone of inhibition at 40 uM after 48 hrs by disc diffusion method. In kind it is functional. A digest of the protocol:
as §2

The test system of assay [13] is Aspergillus flavus. Description: Antifungal activity against Aspergillus flavus MTCC 1021 after 48 hrs. Format: functional.
For assay [14], the system named is Curvularia lunata. Briefly: Antifungal activity against Curvularia lunata MTCC 581 assessed as zone of inhibition at 80 uM after 48 hrs by disc diffusion method. Format: functional. As to conditions: MTCC 581, 48 h, read-out: IZ. A digest of the protocol:
as §2

In assay [15] the test system is Aspergillus flavus. Description: Antifungal activity against Aspergillus flavus MTCC 1021 assessed as zone of inhibition at 80 uM after 48 hrs by disc diffusion method. Format: functional. Put shortly: as §2
The subject of assay [16] is Aspergillus niger. Description: Antifungal activity against Aspergillus niger MTCC 1108 after 48 hrs. Format: functional.
Assay [17] deals with Aspergillus niger. Briefly: Antifungal activity against Aspergillus niger MTCC 1108 assessed as zone of inhibition at 80 uM after 48 hrs by disc diffusion method. In kind it is functional. A digest of the protocol: as §2
For assay [18], the system named is Escherichia coli. Briefly: Antimicrobial activity against Escherichia coli ATCC 35218 after 24 hrs by broth micro serial dilution method. In kind it is functional. Put shortly: (§3)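 This was broth microdilution in autoclaved Mueller-Hinton broth. 150 µL of compound per well was serially diluted […], and 50 µL of test organism was added. Plates were incubated 24 h at 37 °C and optical density was read.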

The subject of assay [19] is Escherichia coli. Briefly: Antimicrobial activity against Escherichia coli ATCC 35218 assessed as diameter of inhibition zone at 80 uM after 24 hrs by Kirby -Baur disc diffusion method. In kind it is functional. A digest of the protocol: (§4)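 Kirby-Bauer disc diffusion was used. Acetone stocks (160 µM) were serially doubled down to 80, 40 and 20 µM. 4 µL of each went onto 5 mm sterile paper discs, which were dried 30 min at 50 °C. Inoculum was 1.5 × 10⁸ CFU/mL diluted to 3 × 10² CFU/mL, and 50 µL was spread on Mueller-Hinton agar. After 24 h at 37 °C the inhibition-zone diameter was measured. Ciprofloxacin served as positive control.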

Assay [20] has as its system Pseudomonas aeruginosa. Briefly: Antimicrobial activity against Pseudomonas aeruginosa ATCC 15499 after 24 hrs by broth micro serial dilution method. Format: functional. Put shortly:
as §3

Assay [21] concerns Pseudomonas aeruginosa. Description: Antimicrobial activity against Pseudomonas aeruginosa ATCC 15499 assessed as diameter of inhibition zone at 80 uM after 24 hrs by Kirby -Baur disc diffusion method. In kind it is functional. A digest of the protocol: as §4
Assay [22] relates to Salmonella typhi. Briefly: Antimicrobial activity against Salmonella typhi ATCC 23564 after 24 hrs by broth micro serial dilution method. In kind it is functional, Salmonella enterica subsp. enterica serovar Typhi.
The subject of assay [23] is Salmonella typhi. Briefly: Antimicrobial activity against Salmonella typhi ATCC 23564 assessed as diameter of inhibition zone at 20 uM after 24 hrs by Kirby -Baur disc diffusion method. Format: functional. As to conditions: Salmonella enterica subsp. enterica serovar Typhi.
Assay [24] has as its system Salmonella typhi. Briefly: Antimicrobial activity against Salmonella typhi ATCC 23564 assessed as diameter of inhibition zone at 40 uM after 24 hrs by Kirby -Baur disc diffusion method. Format: functional. Conditions: Salmonella enterica subsp. enterica serovar Typhi.
Assay [25] concerns Salmonella typhi. Briefly: Antimicrobial activity against Salmonella typhi ATCC 23564 assessed as diameter of inhibition zone at 80 uM after 24 hrs by Kirby -Baur disc diffusion method. As to conditions: for diameter of the inhibition zone (DIZ): Salmonella enterica subsp. enterica serovar Typhi. Format: functional, Salmonella enterica subsp. enterica serovar Typhi.
Assay [26] relates to Bacillus cereus. Description: Antimicrobial activity against Bacillus cereus MTCC 7350 after 24 hrs by broth micro serial dilution method. Format: functional. Put shortly: as §3
Assay [27] has as its system Bacillus cereus. Description: Antimicrobial activity against Bacillus cereus MTCC 7350 assessed as diameter of inhibition zone at 80 uM after 24 hrs by Kirby -Baur disc diffusion method. In kind it is functional. A digest of the protocol:
as §4

Assay [28] relates to Staphylococcus aureus. Briefly: Antimicrobial activity against Staphylococcus aureus ATCC 11632 after 24 hrs by broth micro serial dilution method. Format: functional. Put shortly: as §3
Assay [29] concerns Staphylococcus aureus. Description: Antimicrobial activity against Staphylococcus aureus ATCC 11632 assessed as diameter of inhibition zone at 80 uM after 24 hrs by Kirby -Baur disc diffusion method. Format: functional. Put shortly: as §4
[30] abbreviates: Salmonella enterica, ATCC 23564, 24 h.

Usually inhibition in vivo stands for the relative decrease from the control value, in per cent. As a reminder, the MIC is the lowest concentration found to suppress growth.

Activity calls are given as the source filed them. The calls are words filed in the database; no cut-off is given here.

Consider `COc1cc(/C=C/c2noc(/C=C/c3ccc(O)c(OC)c3)c2/N=N/c2ccc(S(N)(=O)=O)cc2)ccc1O`, for which, in assay [1], the inhibition in vivo at 200 mg/kg worked out at 24.1%. Also, the IC50 result in assay [2], in [3], in assay [4] and in assay [5] was “Not Active” in each case. The MIC in assay [6], in assay [10] and in [22] (setting [30]) was > 80 µM in each case. Further, the “inhibition zone (IZ)” value in assay [7], in assay [8], in assay [11], in assay [12], in assay [15] and in assay [17] was “inactive” in each case. Also, the zone of inhibition at 80 µM in assay [9] was determined as 11 mm; in assay [14] it was 9 mm; in [25] (Salmonella enterica, ATCC 23564, 24 h, read-out: DIZ), 11 mm. The MIC entry in assay [13], in assay [16], in assay [18], in assay [20], in assay [26] and in [28] was “inactive” in each case. Besides, the “diameter of the inhibition zone (DIZ)” value in assay [19], in assay [21], in [23], in [24], in assay [27] and in assay [29] was “inactive” throughout.
For the compound `Cc1cc(NS(=O)(=O)c2ccc(N)cc2)no1` [SULFAMETHOXAZOLE], the MIC in assay [18] (ATCC 35218, 24 h) is > 160 µM; in assay [22] (setting [30]) it was > 160 µM; in assay [28] (ATCC 11632, 24 h), > 160 µM. For the same compound, the “diameter of the inhibition zone (DIZ)” value in [19], in assay [21], in assay [25], in assay [27] and in assay [29] was “inactive” in each case. The MIC result in assay [20] and in assay [26] was “inactive” each time.
`Nc1ccc(S(=O)(=O)Nc2ccccn2)cc1` [SULFAPYRIDINE]: the MIC in assay [18] (ATCC 35218, 24 h) is > 160 µM. Further, the “diameter of the inhibition zone (DIZ)” value in assay [19], in assay [21], in assay [25], in [27] and in assay [29] was “inactive” in each case. Besides, the MIC result in assay [20], in assay [22] (Salmonella enterica subsp. enterica serovar Typhi), in assay [26] and in assay [28] was “inactive” each time.
Consider `COc1ccc(NS(=O)(=O)c2ccc(N)cc2)nn1` [SULFAMETHOXYPYRIDAZINE], for which the MIC was > 160 µM in assay [18] (ATCC 35218, 24 h); > 160 µM in [20] (ATCC 15499, 24 h); > 160 µM in [22] (setting [30]); > 160 µM in [26] (MTCC 7350, 24 h); > 80 µM in assay [28] (ATCC 11632, 24 h). Further, the “diameter of the inhibition zone (DIZ)” value in [19], in assay [21], in [25], in assay [27] and in assay [29] was “inactive” throughout.

These data come from ChEMBL document CHEMBL2384906, “Biological activity, design, synthesis and structure activity relationship of some novel derivatives of curcumin containing sulfonamides” (Eur J Med Chem, 2013).
